NR2E3 ag-1: human photoreceptor-specific nuclear receptor agonism. Q9Y5X4. CHO-S Gal4-NCOR/VP16-NR2E3 two-hybrid, luciferase. inhibition of corepressor binding, % at 3.98 µM. 360,000 compounds, 0.35% hits. AID 602229;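 active means inhibition above the mean of all tested compounds plus 3 SD, cut at about 70% in these data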;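 further: 0% = DMSO with NR2E3 transfected cells and 100% = cells lacking NR2E3 construct; higher means lower luciferase signal from less NR2E3 corepressor binding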
ADAM17 inh: ADAM17 inhibition, QFRET primary screen; inhibition, % at 6.95 µM; AID 720648; P78536; recombinant ADAM17, EDANS/DABCYL FRET peptide cleavage; 370,000 compounds, 0.83% hits;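 active means inhibition above the mean of compounds lying between control limits plus 3 SD, set per campaign, cut at about 8.5% in these data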;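 further: 0% = DMSO-only wells as the low control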
NR2E3 ag-2: activates human photoreceptor nuclear receptor NR2E3. Q9Y5X4. GST-NR2E3/biotin-RetCOR TR-FRET, 1536-well. inhibition of corepressor binding, % at 4.78 µM. 320,000 compounds, 0.12% hits. AID 2300;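 active means percent inhibition above the cutoff of mean plus 3 SD of all tested compounds, set per screening campaign, cut at about 20% in these data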;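 further: 0% = DMSO wells and 100% = biotin wells as full block of FRET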
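Material – GST-tagged NR2E3 plus biotinylated RetCOR corepressor · Quantity – NR2E3 fusion 1.35 nM · Times – 5 h incubation at 4 °C · Medium – pH 7.5 Tris-based buffer · Technique – TR-FRET, Eu(K)-anti-GST donor, streptavidin-D2 acceptor, ex 340, em 617/671 nm · Benchmarks – high control biotin, low control 0.6% DMSO · Format – 1536-well plates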
KLK7 zymogen act: activators of human kallikrein-7 zymogen. activation, % at 7 µM. purified proKLK7, EDANS-DABCYL substrate fluorescence; 100% is mature enzyme control, 0% vehicle. 370,000 compounds, 0.9% hits. AID 652039. P49862;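 active means activation above the mean of all tested compounds plus 3 SD, computed per campaign excluding outliers beyond control limits, cut at about 13% in these data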
Target sequence (P49862 whole entry, looked up): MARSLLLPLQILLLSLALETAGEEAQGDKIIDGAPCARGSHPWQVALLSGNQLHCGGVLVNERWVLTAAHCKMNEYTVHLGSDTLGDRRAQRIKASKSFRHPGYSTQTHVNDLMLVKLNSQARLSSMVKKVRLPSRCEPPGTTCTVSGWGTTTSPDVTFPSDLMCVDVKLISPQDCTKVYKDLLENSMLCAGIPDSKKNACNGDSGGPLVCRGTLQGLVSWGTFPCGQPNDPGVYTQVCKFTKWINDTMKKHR
GASC-1 inh: human JMJD2C demethylase inhibition; inhibition, % at 2.35 µM; Q9H3R0; 330,000 compounds, 0.069% hits; AID 2099; GST-JMJD2C(1-420) H3K9me3 demethylation, DELFIA europium;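 active means more than half of a compound's replicate wells show inhibition beyond 50%, single wells judged on their own value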;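 further: signal counts dimethyl H3K9 product captured on neutravidin plate; 0% = median of DMSO wells and 100% = 0.3 times that DMSO median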
Target sequence (Q9H3R0 1-420 limits assumed): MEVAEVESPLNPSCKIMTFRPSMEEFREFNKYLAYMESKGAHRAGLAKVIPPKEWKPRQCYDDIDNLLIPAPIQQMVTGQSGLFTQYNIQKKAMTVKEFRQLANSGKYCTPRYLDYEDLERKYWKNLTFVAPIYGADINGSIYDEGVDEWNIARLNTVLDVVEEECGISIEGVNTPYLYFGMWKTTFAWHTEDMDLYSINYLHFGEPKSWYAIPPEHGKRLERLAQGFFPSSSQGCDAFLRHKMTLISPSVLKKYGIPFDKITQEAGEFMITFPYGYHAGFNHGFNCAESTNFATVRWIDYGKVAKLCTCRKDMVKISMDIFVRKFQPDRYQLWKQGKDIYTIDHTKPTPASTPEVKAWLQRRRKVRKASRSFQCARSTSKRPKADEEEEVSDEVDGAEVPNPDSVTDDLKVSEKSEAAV
ADAM10 inh: inhibitors of human ADAM10. recombinant ADAM10, EDANS/DABCYL FRET peptide cleavage, 3 h. inhibition, % at 7 µM. 370,000 compounds, 0.62% hits. AID 720582;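 active means inhibition above a per-campaign cutoff equal to the mean of compounds falling between control-based bounds plus 3 SD, cut at about 20% in these data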;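 further: 0% = DMSO wells while the 100% control is not disclosed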
KLK7 act conf: proKLK7 activation, confirmation; 3,200 compounds, 68% hits; purified proKLK7, EDANS-DABCYL substrate fluorescence; scaled: vehicle 0, mature enzyme 100; shares compounds with KLK7 zymogen act; activation, % at 7 µM;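 active means activation, as change over the incubation, above the mean of all tested compounds plus 3 SD, cut at about 13% in these data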
EDANS-DABCYL int: optically interferes with EDANS-DABCYL signal, flagging KLK7 hits | shares compounds with KLK7 zymogen act | EDANS-DABCYL substrate fluorescence interference, no enzyme, 4 h; solvent 0%, active enzyme control 100% | activation, % at 7 µM | 3,200 compounds, 80% hits | AID 686952;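 active means activation above the all-compound mean plus 3 SD, ignoring values outside control-based bounds, cut at about 4.8% in these data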;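 further: value is the 4 h activation minus the activation read at time zero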
EDANS interf: counter-screen for kallikrein-7 activators: EDANS-DABCYL interference, dose response. shares compounds with KLK7 zymogen act. EDANS-DABCYL peptide fluorescence interference, no enzyme. EC50, µM. 250 compounds, 20% hits;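 active means compounds that raise the fluorescence signal in this interference counterscreen, with EC50 at or below 10 µM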;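 further: intact quenched peptide substrate alone read at 355 nm excitation and 520 nm emission; signal is fluorescence gain from T0 to T4 after four hours at room temperature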
Starred values were filed as active, the others as inactive; i = inactive; · = no result shown. In the library only some 2.5% were active in any assay of this set; here they are far more common.

SMILES	NR2E3 ag-1	ADAM17 inh	NR2E3 ag-2	KLK7 zymogen act	GASC-1 inh	ADAM10 inh	KLK7 act conf	EDANS-DABCYL int	others
CC(C)N(C(=O)CS(=O)(=O)c1ccc(Cl)c(Cl)c1)C(C)C	-7.3	-0.3	6.6	0.5	-7.2	3.6	·	·
COc1ccccc1-c1ncn(Cc2cccc(-c3ccccc3)c2)c1-c1ccco1	·	6.8	·	-0.4	·	6.2	·	·
COC(=O)c1cc2c(C)c(C)c3ccccn3c-2c1C(=O)OC	-46.1	-4.8	8.8	-0.2	-2.8	-10.6	·	·
CC(=O)Oc1ccc2ccc(=O)oc2c1	2.8	i	3.5	357.0*	15.8	i	602.4*	608.8*
O=C1Nc2ccc(S(=O)(=O)NCCC3=CCCCC3)c3cccc1c23	25.6	-113.0	3.2	18.0*	-44.0	-334.7	11.6	19.1*
N=c1c(C(=O)NC2CCCC2)cc2c(=O)n3ccccc3nc2n1C1CCCC1	-10.5	i	1.0	50.1*	-2.3	i	-31.6	-31.7
COc1ccc(Oc2c(C)oc3c(CN4CCOCC4)c(O)ccc3c2=O)cc1	-4.8	-66.4	1.0	7.3	6.5	-208.5	·	·
CCOc1cc(/C=N/Nc2nc(-c3cccs3)c(NC(C)=O)s2)ccc1O	10.0	-4.2	1.6	-1.1	-9.3	-10.8	·	·
COC(=O)CSc1nnc(-c2cccs2)o1	·	-0.1	·	0.7	·	-5.3	·	·
COc1ccc(-c2cc(C(F)(F)F)c(C#N)c(=O)[nH]2)cc1	-7.3	i	2.0	17.3*	2.8	i	40.5*	43.0*
Fc1ccc(C2C3=C(Nc4ncnn42)c2ccccc2OC3c2ccncc2)cc1 (stereo unspecified)	-9.6	-111.6	-0.8	13.2*	-0.6	-313.9	22.9*	25.6*
O=C(CN1CCN(c2cccc(Cl)c2)CC1)NC1CCCc2ccccc21 (stereo unspecified)	-12.5	1.8	1.9	0.6	-6.6	12.2	·	·
C/C(=N\NC(=S)NC1CCCCC1)c1ccc(O)cc1	-0.5	-2.6	2.6	-0.4	5.3	8.1	·	·
CC(=O)CC[C@@H]1CC[C@]2(CCCN(S(C)(=O)=O)C2)O1	·	-2.4	·	-0.3	·	-14.5	·	·
COc1nc(Nc2nc3ccccc3c(=O)[nH]2)nc2ccc(C)cc12	11.2	0.1	1.1	-0.2	20.1	10.2	·	·
CC(C)(C)OC(=O)N1CCN(C(=O)c2[nH]cnc2C(=O)N[C@@H](Cc2ccccc2)C(=O)OCc2ccccc2)CC1	-24.5	5.5	0.5	0.0	7.4	18.6	·	·
CC1(C)NC(=O)N(CC(=O)OCC(=O)NC(=O)c2ccccc2)C1=O	-38.0	3.7	-3.0	-0.5	-8.9	-12.5	·	·
COc1cccc(-c2cc3nc(C)c(C)c(N4CCN(C(=O)c5ccoc5)CC4)n3n2)c1	-12.7	-4.8	·	-0.2	·	-12.2	·	·
N#Cc1ccc(NC(=O)Cn2cnc([N+](=O)[O-])c2)cc1	-19.8	-0.2	-4.3	0.4	-2.8	-6.2	·	·
c1cc(Nc2ncnc3sc4c(c23)CCC4)ccn1	25.6	-172.7	-3.9	32.2*	1.4	i	55.8*	64.2*
CCOC(=O)c1cc2c(=O)n3ccccc3nc2n(CC2CCCO2)c1=NC(C)=O (stereo unspecified)	4.5	i	5.3	80.2*	0.0	i	64.1*	67.5*
Cc1ccc2c(c1)N(CCC(=O)NCCCN1CCCC1)C(=O)C(C)O2 (stereo unspecified)	-10.9	0.7	-0.6	0.4	23.0	-6.8	·	·
COc1cc(OC)c2c(C)cc(=O)oc2c1	4.1	i	-0.7	32.4*	-26.8	i	37.7*	48.0*
O=C(Oc1ccc2ccc(=O)oc2c1)c1ccc([N+](=O)[O-])cc1	-5.2	i	-1.4	45.2*	3.0	i	592.6*	573.0*
O=C1CCCc2nc3c(cc21)C(O)Oc1ccccc1-3 (stereo unspecified)	2.3	-192.6	2.1	70.7*	-22.3	i	52.1*	64.8*
SMILES	NR2E3 ag-1	ADAM17 inh	NR2E3 ag-2	KLK7 zymogen act	GASC-1 inh	ADAM10 inh	KLK7 act conf	EDANS-DABCYL int	others
N#Cc1c(C(F)(F)F)cc(-c2cccc(Cl)c2)[nH]c1=O	29.9	i	-0.4	20.5*	-3.1	i	50.5*	48.1*
COc1ccc2cc(S(=O)(=O)c3ccccc3)c(=O)oc2c1	17.3	i	3.7	-23.3	14.9	i	·	·
CCn1c(Cc2cccs2)nnc1SCC(=O)c1ccc(Cl)cc1	·	3.5	·	-0.1	·	9.4	·	·
Cc1ccc(S(=O)(=O)c2cc3ccc(O)cc3oc2=O)cc1C	18.3	i	-1.4	43.6*	-6.5	i	62.0*	67.9*
CCOc1cccc(-c2cnc3cccnn23)c1	-145.5	-236.1	·	41.4*	·	i	36.8*	33.5*
Cc1ccc2nc3ccc(N4CCN(C)CC4)nn3c(=O)c2c1	-79.5	-76.1	2.4	39.6*	14.9	-227.5	12.1	12.9*
CN1C=CC2=C(C#N)C(N)C(C#N)(C#N)C(c3ccccc3)C2C1 (stereo unspecified)	-44.4	-80.2	0.3	25.4*	5.8	-295.1	33.1*	35.2*
O=C1CSC(c2cccc([N+](=O)[O-])c2)N1Cc1ccccc1 (stereo unspecified)	-33.6	2.3	·	0.1	8.8	6.2	·	·
COc1ccc2oc3ccc(OC)cc3c(=O)c2c1	-88.2	-115.1	1.3	1.1	3.2	-486.2	·	·
CCOc1ccc2c(c1)/C(=C(\C(Cl)=C(Cl)Cl)[N+](=O)[O-])N2	11.8	-187.8	1.4	17.9*	-0.7	i	53.4*	61.0*
Cc1c(C)c2cc(Cl)c(O)c(CN(C)C)c2oc1=O	-13.8	i	5.2	73.8*	2.4	i	62.6*	65.3*
N#Cc1c(N)n(CCNC(=O)c2ccccc2)c2nc3ccccc3nc12	-12.7	i	1.1	42.1*	-8.7	i	68.5*	59.2*
Cc1cc(Nc2cccc(Cl)c2)nc(-c2ccccc2O)n1	6.5	-4.5	-1.4	264.7*	-0.5	-22.4	77.0*	105.0*
COc1ccc(-c2cc(-c3ccccc3)nc(=O)[nH]2)cc1	-3.9	i	-1.6	62.2*	0.0	i	31.3*	46.3*

Compound activity deposited in PubChem by several laboratories.
